Calls of active or inactive are those of the source. The calls are words filed in the database; no cut-off is given here.
Legend:
518A2 [1] = experiment: Antiproliferative activity against human 518A2 cells after 72 hrs by MTT assay; type: functional, cell-based
How it was run: (§1)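 MTT read-out after 72 h of continuous exposure. Viability is expressed as percentage of viable cells relative to untreated controls. IC50 comes from dose-response curves. Values are means±SD of four independent experiments (two for some entries). DMSO was below 1%, with vehicle controls at equal DMSO. Precipitation was excluded spectrometrically and microscopically.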

HT-29 [2] = experiment: Antiproliferative activity against human HT-29 cells after 72 hrs by MTT assay; type: functional, cell-based; settings: HT-29, 72 h; how it was run: as §1
A2780 = experiment: Antiproliferative activity against human A2780 cells after 72 hrs by SRB assay; type: functional, cell-based; settings: A2780, 72 h
How it was run: (§2)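 Ovarian A2780 and cisplatin-resistant A2780cis cells were exposed for 72 h and stained with SRB. IC50 comes from dose-response curves, as means±SD of three independent experiments. Final DMSO was below 1%, with matched vehicle controls.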

[3] = Antiproliferative activity against human A2780cis cells after 72 hrs by SRB assay; type: functional, cell-based; how it was run: as §2
DLD-1 = experiment: Antiproliferative activity against human DLD1 cells after 72 hrs by MTT assay; type: functional, cell-based; settings: DLD-1, 72 h; how it was run: as §1
EA.hy 926 = experiment: Antiproliferative activity against human EAhy926 cells after 72 hrs by MTT assay; type: functional, cell-based; settings: EA.hy 926, 72 h; how it was run: as §1
PANC-1 = experiment: Antiproliferative activity against human PANC1 cells after 72 hrs by MTT assay; type: functional, cell-based; settings: PANC-1, 72 h; how it was run: as §1
HCT-116 = experiment: Antiproliferative activity against human HCT116 cells after 72 hrs by MTT assay; type: functional, cell-based; settings: HCT-116, 72 h; how it was run: as §1
[4] = Antiproliferative activity against human KB-V1/Vbl cells after 72 hrs by MTT assay; type: functional, cell-based; how it was run: as §1
[5] = Antiproliferative activity against human MCF7/Topo cells after 72 hrs by MTT assay; type: functional, cell-based; how it was run: as §1
HT-29 [6] = experiment: Cell cycle arrest in human HT-29 cells assessed as accumulation of cells at sub G1 phase at 100 nM after 24 hrs by propidium iodide staining-based flow cytometric analysis (reference value: 1.2 +/- 0.3%); type: functional
HT-29 [7] = experiment: Cell cycle arrest in human HT-29 cells assessed as accumulation of cells at sub G1 phase at 250 nM after 24 hrs by propidium iodide staining-based flow cytometric analysis (reference value: 1.2 +/- 0.3%); type: functional
HT-29 [8] = experiment: Cell cycle arrest in human HT-29 cells assessed as accumulation of cells at sub G1 phase at 350 nM after 24 hrs by propidium iodide staining-based flow cytometric analysis (reference value: 1.2 +/- 0.3%); type: functional
HT-29 [9] = experiment: Cell cycle arrest in human HT-29 cells assessed as accumulation of cells at G1 phase at 100 nM after 24 hrs by propidium iodide staining-based flow cytometric analysis (reference value: 75.1 +/- 1.1%); type: functional
HT-29 [10] = experiment: Cell cycle arrest in human HT-29 cells assessed as accumulation of cells at G1 phase at 250 nM after 24 hrs by propidium iodide staining-based flow cytometric analysis (reference value: 75.1 +/- 1.1%); type: functional
HT-29 [11] = experiment: Cell cycle arrest in human HT-29 cells assessed as accumulation of cells at G1 phase at 350 nM after 24 hrs by propidium iodide staining-based flow cytometric analysis (reference value: 75.1 +/- 1.1%); type: functional
HT-29 [12] = experiment: Cell cycle arrest in human HT-29 cells assessed as accumulation of cells at S phase at 100 nM after 24 hrs by propidium iodide staining-based flow cytometric analysis (reference value: 12.3 +/- 0.4%); type: functional
HT-29 [13] = experiment: Cell cycle arrest in human HT-29 cells assessed as accumulation of cells at S phase at 250 nM after 24 hrs by propidium iodide staining-based flow cytometric analysis (reference value: 12.3 +/- 0.4%); type: functional
HT-29 [14] = experiment: Cell cycle arrest in human HT-29 cells assessed as accumulation of cells at S phase at 350 nM after 24 hrs by propidium iodide staining-based flow cytometric analysis (reference value: 12.3 +/- 0.4%); type: functional
HT-29 [15] = experiment: Cell cycle arrest in human HT-29 cells assessed as accumulation of cells at G2/M phase at 100 nM after 24 hrs by propidium iodide staining-based flow cytometric analysis (reference value: 11.4 +/- 1.4%); type: functional
HT-29 [16] = experiment: Cell cycle arrest in human HT-29 cells assessed as accumulation of cells at G2/M phase at 250 nM after 24 hrs by propidium iodide staining-based flow cytometric analysis (reference value: 11.4 +/- 1.4%); type: functional
HT-29 [17] = experiment: Cell cycle arrest in human HT-29 cells assessed as accumulation of cells at G2/M phase at 350 nM after 24 hrs by propidium iodide staining-based flow cytometric analysis (reference value: 11.4 +/- 1.4%); type: functional
Chorioallantoic membrane [18] = experiment: Antiangiogenic activity in Leghorn chicken embryo chorioallantoic membrane assessed as disruption of smaller blood vessels at 5 nmol after 6 hrs by light microscopic analysis; type: functional, tissue-based; settings: Gallus gallus
How it was run: (§3)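 Fertilized chicken eggs, CAM assay. Compound was applied topically into a small silicon foil ring placed on the CAM. The membrane and its extraembryonal blood vessels were monitored over 24 h, with observations at 6 h and 24 h post application.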

Chorioallantoic membrane [19] = experiment: Antiangiogenic activity in Leghorn chicken embryo chorioallantoic membrane assessed as induction of hemorrhages at 5 nmol after 6 hrs by light microscopic analysis; type: functional, tissue-based; settings: Gallus gallus; how it was run: as §3
Chorioallantoic membrane [20] = experiment: Antiangiogenic activity in Leghorn chicken embryo chorioallantoic membrane assessed as induction of hemorrhages at 5 nmol after 24 hrs by light microscopic analysis; type: functional, tissue-based; settings: Gallus gallus; how it was run: as §3
Chorioallantoic membrane [21] = experiment: Antiangiogenic activity in Leghorn chicken embryo chorioallantoic membrane assessed as reduction in diameter of main blood vessel at 5 nmol after 24 hrs by light microscopic analysis; type: functional, tissue-based; settings: Gallus gallus; how it was run: as §3
Chorioallantoic membrane [22] = experiment: Antiangiogenic activity in Leghorn chicken embryo chorioallantoic membrane assessed as reduction in blood vessel area at 5 nmol after 6 hrs by light microscopic analysis relative to control; type: functional, tissue-based; settings: Gallus gallus
How it was run: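 The CAM assay was run with topical application into a silicon foil ring atop the CAM of fertilized chicken eggs. Area covered by blood vessels was quantified by fractal analysis relative to control.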

Chorioallantoic membrane [23] = experiment: Antiangiogenic activity in Leghorn chicken embryo chorioallantoic membrane assessed as effect on blood vessel length at 5 nmol after 6 hrs by light microscopic analysis; type: functional, tissue-based; settings: Gallus gallus; how it was run: as §3
518A2 [24] = experiment: Induction of apoptosis in human 518A2 cells assessed as accumulation at subG1 phase; type: functional, cell-based
518A2 [25] = experiment: Induction of cell cycle arrest in human 518A2 cells; type: functional, cell-based
HT-29 [26] = experiment: Cell cycle arrest in human HT-29 cells assessed as accumulation of cells at G2/M phase after 24 hrs by propidium iodide staining-based flow cytometric analysis; type: functional
Chorioallantoic membrane [27] = experiment: Antiangiogenic activity in Leghorn chicken embryo chorioallantoic membrane assessed as disruption of smaller blood vessels at 5 nmol after 24 hrs by light microscopic analysis; type: functional, tissue-based; settings: Gallus gallus; how it was run: as §3

**Q.** Which Activity (518A2 [1]) does the source give for N#CC1=C(N)Oc2c(cc(Cl)c3ccccc23)C1c1cc(F)cc(F)c1 (stereo not drawn) here?
**A.** Dose-dependent effect

**Q.** And the IC50 (518A2 [1]; 518A2, 72 h)?
**A.** 0.0241 µM

**Q.** What about the IC50 (HT-29 [2]) of the same compound?
**A.** 0.102 µM

**Q.** And the IC50 (A2780)?
**A.** 0.104 µM

**Q.** What about the IC50 [3] of the same compound?
**A.** 0.155 µM

**Q.** And the IC50 (DLD-1)?
**A.** 0.0984 µM

**Q.** And the IC50 (EA.hy 926)?
**A.** 0.0678 µM

**Q.** What about the IC50 (PANC-1) of the same compound?
**A.** 0.0927 µM

**Q.** What about the IC50 (HCT-116) of the same compound?
**A.** 0.091 µM

**Q.** What about the IC50 [4] of the same compound?
**A.** 0.092 µM

**Q.** And the IC50 [5]?
**A.** 0.0798 µM

**Q.** And the Activity (HT-29 [6])?
**A.** 3.3%

**Q.** And the Activity (HT-29 [7])?
**A.** 4.5%

**Q.** And the Activity (HT-29 [8])?
**A.** 3.5%

**Q.** What about the Activity (HT-29 [9]) of the same compound?
**A.** 52%

**Q.** What about the Activity (HT-29 [10]) of the same compound?
**A.** 3%

**Q.** And the Activity (HT-29 [11])?
**A.** 1.6%

**Q.** And the Activity (HT-29 [12])?
**A.** 19.6%

**Q.** And the Activity (HT-29 [13])?
**A.** 2.3%

**Q.** And the Activity (HT-29 [14])?
**A.** 2.2%

**Q.** And the Activity (HT-29 [15])?
**A.** 25%

**Q.** And the Activity (HT-29 [16])?
**A.** 90.3%

**Q.** What about the Activity (HT-29 [17]) of the same compound?
**A.** 90.3%

**Q.** And the Activity (Chorioallantoic membrane [18])?
**A.** Active

**Q.** What about the Activity (Chorioallantoic membrane [19]) of the same compound?
**A.** Active

**Q.** What about the Activity (Chorioallantoic membrane [20]) of the same compound?
**A.** inactive

**Q.** What about the Activity (Chorioallantoic membrane [21]) of the same compound?
**A.** Active

**Q.** And the Activity (Chorioallantoic membrane [22])?
**A.** inactive

**Q.** What about the Activity (Chorioallantoic membrane [23]) of the same compound?
**A.** inactive

**Q.** What about the Activity (518A2 [24]) of the same compound?
**A.** Active

**Q.** What about the Activity (518A2 [25]) of the same compound?
**A.** inactive

**Q.** And the Activity (HT-29 [26])?
**A.** Dose-dependent effect

**Q.** And the Activity (Chorioallantoic membrane [27])?
**A.** inactive

Reference: ChEMBL document CHEMBL4330063, “New naphthopyran analogues of LY290181 as potential tumor vascular-disrupting agents” (Eur J Med Chem, 2019)
